Measured values from different studies.
Each line is one published result; the experiments were not run side by side.
Method: competition with immobilised ligand
JAK2 JH1: Tyrosine-protein kinase JAK2, JH1 (JAK2, Homo sapiens, UniProt O60674)

| SMILES | target | assay | conditions | remaining binding [%] |
| --- | --- | --- | --- | --- |
| O=C(c1ccc(Nc2ncc(Cl)c(-c3cc4ccccc4s3)n2)cc1)N1CCC(N2CCCC2)CC1 | JAK2 JH1 | binding | 1 µM | 0 |
| Cc1cnn2ncc(-c3ccnc(N(C)C)n3)c2c1 | JAK2 JH1 | cell-free assay | 1 µM | 93 |
| O=C(NS(=O)(=O)c1ccc(NCC2CCOCC2)c([N+](=O)[O-])c1)c1ccc(N2CCN(Cc3ccc(C(F)(F)F)cc3-c3ccc(Cl)cc3)CC2)cc1Oc1cnc2[nH]ccc2c1 | JAK2 JH1 | cell-free assay | 1 µM | 90 |
| O=C(c1ccc(Nc2nccc(-c3cc4ccccc4s3)n2)cc1)N1CCC(N2CCCC2)CC1 | JAK2 JH1 | binding | 1 µM | 0.1 |
| C[C@@H]1CN(c2ccc3ncc(-c4ccc5[nH]nc(C6CC6)c5c4)n3n2)C[C@H](C)O1 | Tyrosine-protein kinase JAK2 (JAK2, Homo sapiens, UniProt O60674) | binding | 0.5 µM | 87 |
| O=C(Nc1c[nH]nc1C(=O)NC1CCNCC1)c1cc(F)cc(F)c1 | JAK2 JH1 | binding | 1 µM | 100 |
| O=C(NCCCN1CCOCC1)c1ccc(Nc2nccc(-c3cc4ccccc4s3)n2)cc1 | JAK2 JH1 | binding | 1 µM | 0.4 |
| CCc1ccccc1C(=O)Nc1n[nH]c2c(C)c(F)c(C3C(C#N)=C(C)N(C)C(C)=C3C#N)cc12 | JAK2 JH1 | cell-free assay | 1 µM | 100 |
| Nc1ncc2c(n1)-c1c([nH]c3ccc(C#CC4CC4)cc13)CCCC2 | JAK2 JH1 | binding | 1 µM | 80 |
| COc1ccc2cc(OCC3(C(=O)O)CN(C(=O)c4ccc(F)cc4)C3)ccc2c1 | JAK2 JH1 | cell-free assay | 1 µM | 89 |
| N#Cc1ccccc1CSc1nnc2c(n1)[nH]c1ccccc12 | JAK2 JH1 | binding | 10 µM | 100 |
| CN(C)c1nccc(-c2cnn3ncccc23)n1 | JAK2 JH1 | cell-free assay | 1 µM | 49 |
| CN(C)C(=O)Cn1cc(-c2nc([C@@](C)(c3ccc(-c4cnc(N)nc4)cc3)C3CC3)no2)cn1 | JAK2 JH1 | cell-free assay | 1 µM | 73 |
| FC(F)(F)Oc1cccc(-c2cnc3ccc(-c4ccncc4)nn23)c1 | JAK2 JH1 | cell-free assay | 5 µM | 56 |
| Cn1nc(C(F)(F)F)cc1-c1cnc(N2CCc3cc(S(=O)(=O)Nc4c(F)cc(Cl)cc4F)cc(N4CCCC4=O)c32)nc1 | JAK2 JH1 | cell-free assay | 1 µM | 82 |
| CNC(=O)[C@@H]1CC[C@@H](n2c(-c3ccc4cnccc4c3)nc3ccc(C(=O)NCc4cccc(C(N)=O)c4)cc32)C1 | JAK2 JH1 | binding | 1 µM | 100 |
| O=C(Nc1cccnn1)N1CCC(=Cc2cccc(Oc3ccc(C(F)(F)F)cn3)c2)CC1 | JAK2 JH1 | cell-free assay | 1 µM | 100 |
| CN(C)c1nccc(-c2cnc3ncccn23)n1 | JAK2 JH1 | cell-free assay | 1 µM | 80 |
